Source: PubChem BioAssay
Records with an inconclusive call do not appear. The source made the active and inactive calls.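 How the source made its calls, unless noted: active means viability increase at or above a cutoff of the median across tested compounds plus 3 SD (cut at about 8.5% in these data, passing the limit was not always enough); inconclusive means some gains above the cutoff, reason not given; inactive means the rest.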

Assays:
[1] = S. cerevisiae growth inhibition in permissive medium (OD615), pilot counter-assay for S. cerevisiae lifespan shortening project, permissive growth control (AID 705;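 active means growth inhibition above 25% in both replicates, a cutoff set 3 SD above the mean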); settings: OD615, 24 h, at 10 µM, active compounds read high
Summary of the method: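 System – S. cerevisiae with engineered DeaD lifespan system · Buffer or medium – SC raffinose/galactose permissive medium · Schedule – cells pre-grown 4 h, then 24 h compound exposure, 30 °C humidified · Technique – culture turbidity as optical density at 615 nm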

[2] = S. cerevisiae growth inhibition in restrictive medium, OD615, pilot screen, restrictive growth control, yeast lifespan reduction project (AID 706;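 active means growth inhibition above a set limit, 3 SD over mean compound inhibition, in both replicates, cut at about 43% in these data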;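 further: modified DeaD lifespan yeast strain shifted to restrictive glucose medium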); settings: OD615, 48 h, at 10 µM, active compounds read high
Summary of the method: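 Material: engineered S. cerevisiae DeaD strain / Medium: glucose-based CSMM-D restrictive medium / Compound: single dose of 10 µM compound final, 0.25% DMSO / Timing: 4 h pre-incubation, 48 h exposure at 30 °C / Technique: OD615 absorbance reading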

[3] = doxorubicin toxicity protection in MRP-1 cells – H69AR cells, CellTiter-Glo, duplicate, MRP-1 activator project, pilot screen (AID 807); settings: H69AR viability with doxorubicin, CellTiter-Glo luminescence; at 10 µM; active compounds read high;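 further: compound pretreatment 18-22 h then 72 h combined with doxorubicin; 0% = doxorubicin alone and 100% = vehicle without doxorubicin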
[4] = viability of HCT116 without oncogenic beta-catenin – human colon tumor cells, pilot screen (AID 823;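 active means cell viability at or below a set limit in both duplicate runs, the limit being the all-compound median minus 4 SD, cut at about 23% in these data, passing the limit was not always enough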;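 further: 0% = wells killed by 20 µM Hyamine and 100% = untreated DMSO cell wells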); settings: HCT116 beta-catenin knockout viability, CellTiter-Glo, 60 h; at 10 µM; active compounds read low
[5] = viability of PTEN-null HCT116 cells – cell-based, HCT116 clonal line, CellTiter-Glo, pilot screen (AID 824;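 active means viability at or below 27.92% in each of two runs, the all-compound median minus 4 SD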;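 further: 0% = 20 µM Hyamine control and 100% = vehicle cell control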); settings: HCT116 PTEN-deleted viability, 60 h, at 10 µM, active compounds read low
[6] = RAM pathway blockade in budding yeast – dse1pr::URA3 reporter, 5-FOA selection, pilot screen (AID 869;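 active means inhibition over a set limit, the all-compound mean plus 3 SD, in both replicate runs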;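 further: 0% = DMSO wells with no growth and 100% = 10 µM 1-NA-PP1 with full growth; RAM network block rescues cells from 5-FOA so hits raise OD615 growth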); settings: S. cerevisiae dse1pr::URA3 5-FOA growth, OD615, 2 d; at 10 µM; active compounds read high; strain carries analog-sensitive mutant Cbk1 kinase
[7] = RAM signaling pathway blockade in yeast – S. cerevisiae, Pdr1DBD-CYC8 efflux-inhibited sensitized strain, primary screen (AID 1298;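 active means RAM network inhibition above 8.4% in each of two replicates, 3 SD over the compound average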;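 further: 0% = DMSO untreated cells without growth and 100% = 10 µM 1-NA-PP1 full growth; higher means more yeast growth rescued from 5-FOA killing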); settings: S. cerevisiae cbk1-as DSE1-URA3 strain, 5-FOA growth OD615, 2 d; at 50 µM; active compounds read high

O=C(NCC1CCCO1)c1ccc(CS(=O)(=O)c2ccc(Br)cc2)o1 (configuration not stated)
inactive: growth inhibition [1] -9.31% | growth inhibition [2] -13.1% | viability increase [3] -1.53% | viability [4] 97.8% | viability [5] 97.9% | inhibition [6] 1.06% | RAM network inhibition [7] 2.45%

CC(=O)NCCc1ccc(S(=O)(=O)N2CCCC2)cc1
inactive: growth inhibition [1] -6.14% | growth inhibition [2] 1.21% | viability increase [3] 0.04% | viability [4] 96.2% | viability [5] 96% | inhibition [6] 3.39% | RAM network inhibition [7] 3.82%

Clc1ccc2nc3ccccn3c2c1
inactive: growth inhibition [1] -6.63% | growth inhibition [2] -5.02% | viability increase [3] -4.02% | viability [4] 109% | viability [5] 106% | inhibition [6] 1.56% | RAM network inhibition [7] 2.48%

CCOc1ccc(-n2c(SCC(=O)NCc3ccco3)nc3c(c2=O)SCC3)cc1
inactive: growth inhibition [1] -21.1% | growth inhibition [2] -19.1% | viability increase [3] -3.31% | viability [4] 95.2% | viability [5] 98.4% | inhibition [6] 3.37% | RAM network inhibition [7] 7.34%

Cc1ccc(S(=O)(=O)NCc2nc3ccccc3[nH]2)cc1
inactive: growth inhibition [1] -4.75% | growth inhibition [2] 4.05% | viability increase [3] 1.61% | viability [4] 98.7% | viability [5] 97.8% | inhibition [6] 2.42% | RAM network inhibition [7] 1.58%

O=C(Nc1nnc(C2CC2)s1)c1cc(-c2ccccc2)nn1-c1ccccc1
inactive: growth inhibition [1] 2.87% | growth inhibition [2] 30.2% | viability increase [3] -0.61% | viability [4] 76.6% | viability [5] 71.9% | inhibition [6] 2.71% | RAM network inhibition [7] 3.62%

Cc1ccc2oc(=O)c3cnn(CC(=O)Nc4ccccc4N4CCN(C)CC4)c3c2c1
inactive: growth inhibition [1] 0.52% | growth inhibition [2] -25.3% | viability increase [3] -6.16% | inhibition [6] -0.415% | RAM network inhibition [7] -0.65%
active: viability [4] 8.9% | viability [5] 6.03%

COc1cc(NC(=O)c2cc3c(C)nc4ccccc4c3o2)cc(OC)c1OC
inactive: growth inhibition [1] 7.32% | growth inhibition [2] 13.2% | viability increase [3] -5.18% | viability [4] 86.2% | viability [5] 86.7% | inhibition [6] 0.93% | RAM network inhibition [7] 0.97%

Cc1ccc(-n2nc(C)c3c2OC(N)=C(C#N)C3c2cccs2)cc1 (configuration not stated)
inactive: growth inhibition [1] -14.8% | growth inhibition [2] -26.3% | viability increase [3] -3.41% | viability [4] 90.5% | viability [5] 88.5% | inhibition [6] 1.91% | RAM network inhibition [7] 0.52%

CC(C)CCSc1nnc(Cn2c(=O)sc3ccccc32)n1C
inactive: growth inhibition [1] -10.3% | growth inhibition [2] 2.02% | viability increase [3] 0.27% | viability [4] 79.8% | viability [5] 83.5% | inhibition [6] 1.08% | RAM network inhibition [7] 4.4%

CC1CCCCN1C(=O)c1ccc(S(=O)(=O)N2CCCCC2C)cc1 (configuration not stated)
inactive: growth inhibition [1] -5.29% | growth inhibition [2] -15.2% | viability increase [3] -2.45% | viability [4] 96.7% | viability [5] 95.6% | inhibition [6] 1.99% | RAM network inhibition [7] 2.28%

CCOC(=O)COn1c(=O)c(=O)n(O)c2ccccc21
inactive: growth inhibition [1] -14.5% | growth inhibition [2] -14.8% | viability increase [3] -4.99% | viability [4] 87.2% | viability [5] 87.1% | inhibition [6] 1.54% | RAM network inhibition [7] 1.4%

COc1cc(-c2nnc(COc3ccc4cc(Br)ccc4c3)o2)cc(OC)c1OC
inactive: growth inhibition [1] -10.6% | growth inhibition [2] -8.51% | viability increase [3] 0.27% | viability [4] 62.9% | viability [5] 46.7% | inhibition [6] 0.505% | RAM network inhibition [7] 3.67%

CCOc1ccc(-c2nnc(-c3ccco3)o2)cc1
inactive: growth inhibition [1] -1.61% | growth inhibition [2] 5.67% | viability increase [3] 1.72% | viability [4] 94.5% | viability [5] 101% | inhibition [6] 0.695% | RAM network inhibition [7] 2.38%

COc1ccc(-n2c(Cc3cccn3C)nnc2SCC(=O)Nc2ccc3c(c2)OCCO3)cc1
inactive: growth inhibition [1] 4.97% | growth inhibition [2] 8.29% | viability increase [3] -1.74% | viability [4] 103% | viability [5] 94.6% | inhibition [6] 1.61% | RAM network inhibition [7] 6.11%

O=P(/C(=N/O)Sc1ccccc1)(N1CCOCC1)N1CCOCC1
inactive: growth inhibition [1] -7.6% | growth inhibition [2] 1.87% | viability increase [3] -4.88% | viability [4] 90% | viability [5] 97% | inhibition [6] 0.62% | RAM network inhibition [7] 4.34%

CCN(CC)C(=O)CCCOc1ccc(Cl)cc1Cl
inactive: growth inhibition [1] -2.5% | growth inhibition [2] -0.045% | viability increase [3] 0.07% | viability [4] 76.7% | viability [5] 83.9% | inhibition [6] -0.905% | RAM network inhibition [7] 0.45%

Cc1cc(C)nc(SCc2ccccc2C#N)n1
inactive: growth inhibition [1] -9.81% | growth inhibition [2] -6.26% | viability increase [3] -0.49% | viability [4] 98.8% | viability [5] 98% | inhibition [6] 0.705% | RAM network inhibition [7] 9.71%

COc1ccc(-c2nc(CS(=O)CC(=O)NCC3CCCO3)c(C)o2)cc1 (configuration not stated)
inactive: growth inhibition [1] -7.51% | growth inhibition [2] 15.5% | viability increase [3] -2.38% | viability [4] 97.8% | viability [5] 102% | inhibition [6] -0.795% | RAM network inhibition [7] 4.03%

CCN1C(=O)c2ccccc2S(=O)c2ccc(C(=O)NCCCN3CCCC3=O)cc21 (configuration not stated)
inactive: growth inhibition [1] -7.88% | growth inhibition [2] -6.62% | viability increase [3] -3.1% | viability [4] 97.5% | viability [5] 87.7% | inhibition [6] 0.64% | RAM network inhibition [7] -1.15%

CC(C)C(NS(=O)(=O)c1ccc2c(c1)oc(=O)n2C)C(=O)N1CCN(Cc2ccccc2)CC1 (configuration not stated)
inactive: growth inhibition [1] -5.8% | growth inhibition [2] -20.3% | viability increase [3] -3.99% | viability [4] 88.9% | viability [5] 92% | inhibition [6] 2.62% | RAM network inhibition [7] -2.73%

COCCNC(=O)c1cc(-c2ccccc2OC)on1
inactive: growth inhibition [1] 5.14% | growth inhibition [2] 11.4% | viability increase [3] -5.78% | viability [4] 62.3% | viability [5] 55.5% | inhibition [6] -0.05% | RAM network inhibition [7] 2.09%

CC(C)(C)n1nc2c(c1NC(=O)c1ccc(Br)cc1)CS(=O)C2 (configuration not stated)
inactive: growth inhibition [1] -8.25% | growth inhibition [2] -4.19% | viability increase [3] 0.64% | viability [4] 107% | viability [5] 99.2% | inhibition [6] 0.495% | RAM network inhibition [7] -0.53%

COc1ccc(N2CCN(C(=O)c3ccc4nc(N5CCCCC5)sc4c3)CC2)cc1
inactive: growth inhibition [1] 9.87% | growth inhibition [2] 6.32% | viability increase [3] 0.49% | viability [4] 101% | viability [5] 87% | inhibition [6] 2.52% | RAM network inhibition [7] 6.15%

COC(=O)CN1C(=O)C(O)(CC(=O)c2cccc(Br)c2)c2ccccc21 (configuration not stated)
inactive: growth inhibition [1] -6.81% | growth inhibition [2] -10.7% | viability increase [3] -4.39% | viability [4] 90.9% | viability [5] 86.9% | inhibition [6] 1.2% | RAM network inhibition [7] 2.42%

COc1ccccc1NC(=O)C1=C(C)Nc2nc(-c3cccs3)nn2C1c1cccnc1 (configuration not stated)
inactive: growth inhibition [1] -13.7% | growth inhibition [2] -9.57% | viability increase [3] -5.67% | viability [4] 86.7% | viability [5] 91.4% | inhibition [6] 2.23% | RAM network inhibition [7] 4.86%

O=C(CN1CCOc2ccccc21)NCc1ccccc1
inactive: growth inhibition [1] -29.7% | growth inhibition [2] 4.34% | viability increase [3] -6.69% | viability [4] 98.2% | viability [5] 86% | inhibition [6] 0.395% | RAM network inhibition [7] 2.11%

CCCCCCn1c(SCCOC)nc2c1c(=O)[nH]c(=O)n2C
inactive: growth inhibition [1] -2.79% | growth inhibition [2] -3.65% | viability increase [3] -0.71% | viability [4] 90.2% | viability [5] 85% | inhibition [6] 1.88% | RAM network inhibition [7] 9.09%

C=CCOC(=O)C1=C(C)N(C)C(=O)NC1c1cc2c(cc1Br)OCO2 (configuration not stated)
inactive: growth inhibition [1] 0.155% | growth inhibition [2] -0.035% | viability increase [3] -1.27% | viability [4] 88.1% | viability [5] 91.8% | inhibition [6] 1.38% | RAM network inhibition [7] 5.32%

CCOc1ccc(C2CC(c3ccc(OC)cc3)n3ncnc3N2)cc1 (configuration not stated)
inactive: growth inhibition [1] 1.92% | growth inhibition [2] 21% | viability increase [3] 0.61% | viability [4] 104% | viability [5] 99% | inhibition [6] -0.22% | RAM network inhibition [7] 4.99%

CN(C(=O)c1ccc2c(c1)OCO2)C1(C(=O)NC2CCCCC2)CCCCC1
inactive: growth inhibition [1] -8.36% | growth inhibition [2] 0.39% | viability increase [3] -1.06% | viability [4] 90.6% | viability [5] 83.6% | inhibition [6] 1.91% | RAM network inhibition [7] 0.21%

c1cn2c(NC3CCCC3)c(-c3ccc(N4CCOCC4)cc3)nc2cn1
inactive: growth inhibition [1] -2.94% | growth inhibition [2] 7.59% | viability increase [3] -4.3% | viability [4] 88.8% | viability [5] 77.8% | inhibition [6] 1.78% | RAM network inhibition [7] 3.25%

O=C1CCCC(O)=C1C1C2=C(CCCC2=O)Oc2ccccc21 (configuration not stated)
inactive: growth inhibition [1] -12.6% | growth inhibition [2] -10.5% | viability increase [3] -5.35% | viability [4] 91.6% | viability [5] 90.1% | inhibition [6] 2.33% | RAM network inhibition [7] 3.55%

CCOC(=O)N1CCN(C(=O)CSc2nnc(Cn3c(=O)sc4ccccc43)n2C)CC1
inactive: growth inhibition [1] -12.9% | growth inhibition [2] -13% | viability increase [3] -2.25% | viability [4] 98.4% | viability [5] 95.8% | inhibition [6] 1.69% | RAM network inhibition [7] 1.9%

Cc1ccc(-c2nc(C#N)c(N3CCCCC3)o2)cc1
inactive: growth inhibition [1] -4.44% | growth inhibition [2] -6.95% | viability increase [3] -1.61% | viability [4] 98% | viability [5] 78.1% | inhibition [6] 1.51% | RAM network inhibition [7] 3.37%

COc1cccc(NC(=O)Cn2cnc3sc(C)c(S(=O)(=O)N4CCN(C)CC4)c3c2=O)c1
inactive: growth inhibition [1] -17.7% | growth inhibition [2] -24.1% | viability increase [3] -1.93% | viability [4] 89% | viability [5] 83.2% | inhibition [6] 1.76% | RAM network inhibition [7] 1.09%
